High-throughput results: PubChem, several laboratories
A selection: hits, their analogues and other compounds. The true share with any hit is near 4%.
H9c2 protect: protects H9c2 cardiomyocytes from peroxide injury; H2O2 injury protection, ATPLite, 2 h; protection from H2O2 cell death, % at 20 µM; 360,000 compounds, 0.63% hits; AID 588492;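 active means compounds giving at least 50% protection of heart cells from peroxide-induced death in the single-dose screen, raw or plate-pattern-corrected value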;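 further: 0% = DMSO wells with peroxide and 100% = DMSO wells without peroxide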
Arr AP2 block: blocks beta-arrestin peptide binding to AP2 adaptin. 340,000 compounds, 0.31% hits. inhibition, % at 10 µM. FITC-arrestin peptide / GST-AP2 beads, flow cytometry; AP2 beta2 appendage carries R879A mutation;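 active means inhibition above a set limit, near 3 SD of compounds lacking own fluorescence, cut at about 54% in these data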;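 further: plate controls were DMSO wells for no effect and 5 µM unlabelled arrestin peptide for full effect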
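System: GST-AP2 R879A glutathione beads. Medium: PBS with 0.05% Tween 20 and 0.1% BSA. Also added: FITC-arrestin peptide, 50 nM. Incubation: 12 min plus 1 h, RT. Measured by: high-throughput flow cytometry of beads, ex 488, em 535 nm. Evaluation: percent drop in bead-associated FITC signal.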
FAS-TE inh: FAS thioesterase (human) inhibition. inhibition, % at 15 µM. recombinant FAS-TE, OMFH fluorogenic substrate, fluorescence endpoint. P49327. 360,000 compounds, 0.67% hits;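 active means compounds whose normalised, plate-corrected inhibition of enzyme fluorescence in the single-dose primary screen is 50% or more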;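 further: 0% = DMSO with enzyme and 100% = substrate without enzyme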
SENP1 FRET inh: blocks the human SENP1 SUMO protease catalytic domain; Q9P0U3; recombinant SENP1 catalytic domain, CyPet-SUMO1-YPet FRET cleavage; inhibition, % at 10 µM; 360,000 compounds, 0.21% hits; AID 624204;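 active means inhibition at least 30% at 10 µM, raw YFP signal under a set limit, fluorescence ratio 0.5 to 1.5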;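 further: 0% = enzyme with DMSO and 100% = no enzyme wells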
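Controls: no-enzyme wells low, DMSO-plus-enzyme wells high control. Test system: human recombinant His6-tagged SENP1 catalytic domain enzyme. Reagent: SFCypet-SUMO1-SFYpet FRET protein substrate, 25 nM final. Doses: one dose per compound, 10 µM, 0.5% DMSO. Detection: FRET, CFP and YFP emission. Timing: 50 min reaction at room temperature.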
hiPSC survival: hiPSC single-cell survival enhancement | AID 602274 | survival enhancement, % at 20 µM | ATPlite luminescence; 100% = ROCK inhibitor wells, 0% = DMSO | 360,000 compounds, 0.044% hits; in the data active means survival enhancement above about 18%;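 further: cells exposed to compounds for 16 hours before the ATP read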
GRIN3A LBD mod: NR3A (human) ligand-binding domain modulation; 340,000 compounds, 2.5% hits; Tm shift relative to glycine control, % at 25 µM; AID 1259313; NR3A LBD differential scanning fluorimetry, Tm shift; 0% = protein alone, 100% = glycine-bound protein;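 active means melting temperature shift of at least 10% of the positive control shift, at one fixed dose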
* hit, by the source's call.

Oc1cccc(Nc2nc(O)c(/C=C3\C=Nc4ccccc43)s2)c1 was read as H9c2 protect 19, Arr AP2 block -3, FAS-TE inh -3, SENP1 FRET inh -35, hiPSC survival 0 and GRIN3A LBD mod 21*.
`Cc1ccc(N2C(=O)C3C4C=CC(CNC(=S)Nc5ccc(Cl)cc5)(O4)C3C2=O)cc1` (stereo not drawn) gave H9c2 protect -1, Arr AP2 block 27, FAS-TE inh 20, SENP1 FRET inh 0, hiPSC survival 0 and GRIN3A LBD mod 12*.
Screening CCCn1c(/N=C/c2c[nH]c3ccccc23)nc2ccccc21 returned H9c2 protect -18, Arr AP2 block 9, FAS-TE inh 1, SENP1 FRET inh -5, hiPSC survival 0 and GRIN3A LBD mod 6.
O=c1[nH]c(C(Cl)Cl)nc2sc3c(c12)CCN(Cc1ccccc1)C3 was read as H9c2 protect 2, Arr AP2 block -1, FAS-TE inh 22, SENP1 FRET inh -27, hiPSC survival 3 and GRIN3A LBD mod 15*.
`C[C@@H]1CN([C@@H](C)CO)C(=O)c2cc(NS(=O)(=O)c3ccc(F)cc3)ccc2O[C@@H](C)CCCCO[C@H]1CN(C)C(=O)NC1CCCCC1` gave H9c2 protect -16, FAS-TE inh -1, SENP1 FRET inh 1 and hiPSC survival -2.
CCOC(=O)c1cc(CC)sc1NC(=O)c1cc(OCC)c(OCC)c(OCC)c1 was read as H9c2 protect -9, Arr AP2 block 20, FAS-TE inh 27, SENP1 FRET inh 0, hiPSC survival 5 and GRIN3A LBD mod 11*.
Screening CCOC(=O)c1sc(NC(=O)/C=C/c2ccccc2)nc1C returned H9c2 protect 1, Arr AP2 block 6, FAS-TE inh -8, SENP1 FRET inh 2, hiPSC survival -1 and GRIN3A LBD mod 10*.
Screening CCc1nc2c(OCc3cc(Cl)cc(Cl)c3)cccn2c1N(C=O)Cc1ccc(OC)cc1 returned H9c2 protect -4, FAS-TE inh 29, SENP1 FRET inh -8 and hiPSC survival -2.
`Nc1ccc2nc(-c3cccs3)[nH]c2c1` gave H9c2 protect 66*, Arr AP2 block 15, FAS-TE inh -10, SENP1 FRET inh -33, hiPSC survival 0 and GRIN3A LBD mod -7.
Cc1cccc(-c2cc(N)n(-c3ccccc3)n2)c1 was read as H9c2 protect -26, Arr AP2 block -20, FAS-TE inh 2, SENP1 FRET inh 3, hiPSC survival -1 and GRIN3A LBD mod 31*.
Cc1noc(C)c1NC(=O)N(C)C[C@@H]1Oc2cc(Br)ccc2S(=O)(=O)N([C@H](C)CO)C[C@@H]1C was read as H9c2 protect 1, FAS-TE inh -7, SENP1 FRET inh 0 and hiPSC survival 0.
O=S1(=O)N[C@@H](Cc2ccccc2)COc2cc(N3CCN(Cc4ccccc4F)CC3)ccc21 was read as FAS-TE inh -4, SENP1 FRET inh 2 and hiPSC survival 0.
For COc1cccc(NC(=O)CN(C)C(=O)c2cn(-c3ccccc3)nc2-c2cccs2)c1 the results were H9c2 protect 15, Arr AP2 block 2, FAS-TE inh 21, SENP1 FRET inh -2, hiPSC survival 0 and GRIN3A LBD mod 14*.
`CN(CC(=O)OCC(=O)Nc1ccccc1)S(=O)(=O)c1ccc(Cl)cc1` gave H9c2 protect 4, Arr AP2 block -9, FAS-TE inh 4, SENP1 FRET inh 0, hiPSC survival 2 and GRIN3A LBD mod 18*.
For O=C(Nc1ccc(Cl)cc1)Nc1nnc(Cc2ccc([N+](=O)[O-])cc2)s1 the results were H9c2 protect -8, Arr AP2 block -2, FAS-TE inh 0, SENP1 FRET inh 2, hiPSC survival -2 and GRIN3A LBD mod 0.
`Cc1ccc(C(C)NC(=O)/C(C#N)=C\c2c(C)[nH]c3ccccc23)cc1` (stereo not drawn) gave H9c2 protect -22, Arr AP2 block 1, FAS-TE inh 23, SENP1 FRET inh -2, hiPSC survival -1 and GRIN3A LBD mod 17*.
